TMEM16A inh = TMEM16A chloride channel inhibitors, primary screen, cell-based, HTS | HEK293 TMEM16A/YFP iodide influx fluorescence, ionomycin | normalized B-score (activity score, 25-100; higher = stronger inhibition) at 10 µM | actives 1.2% (n = 310,000) | AID 588511, 2011;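 active = ratio plate-corrected score three or more library SD toward inhibition, starting fluorescence score within five deviations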;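 also: score derived from kinetic fluorescence span divided by baseline fluorescence per well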
CRFBP-R2 block = antagonists of CRF-BP/CRF-R2 complex, primary screen, cell-based, HEK293, calcium dye fluorescence, uHTS; CRF-induced calcium fluorescence; inhibition, % at 11.8 µM; actives 0.59% (n = 350,000); AID 588475, 2011;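 active = inhibition of the ligand-induced calcium signal above about 50% at the single tested concentration, limit read from the data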
CRFBP-R2 agonist = agonists of CRF-BP/CRF-R2 complex, primary screen, cell-based, HEK293, calcium dye fluorescence, uHTS; calcium dye fluorescence (FLIPR); percent of saturating CRF peptide response; activation, % at 13.2 µM; actives 0.46% (n = 350,000);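 active = activation of at least 50%, plus an integration ratio under a set limit after plate pattern correction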
TAAR1 ag = human TAAR1 agonists, primary screen, Fluo-8 calcium fluorescence, CHO RD-HGA16 cells. Trace amine-associated receptor 1 (Homo sapiens), Q96RJ0. vehicle wells 0%, saturating PEA agonist 100%. activation, % at 3 µM. actives 0.99% (n = 360,000). AID 624467, 2012;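 active = activation above the mean activation of all test compounds in the run plus 3 SD, cut at about 38% in these data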
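Assay system – CHO-derived RD-HGA16 cells with stable Gα16 and human TAAR1 · Compound dosing – one-point dosing at 3 µM (nominal) · Incubation – 17-24 h seeding, 75 min 37 °C dye, 30 min RT · Measured by – kinetic Fluo-8 calcium fluorescence · Control set – DMSO vehicle as 0%, PEA at EC100 as 100% · Repeats – single well for each compound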
TAAR1 antag = human TAAR1 antagonists, primary screen, Fluo-8 calcium fluorescence, CHO RD-HGA16 cells; Trace amine-associated receptor 1 (Homo sapiens), Q96RJ0; actives 1.5% (n = 360,000); antagonist; inhibition, % at 3 µM;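 active = inhibition above a per-plate cutoff, the mean inhibition of test compounds on that plate plus 3 SD, cut at about 49% in these data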
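Material: RD-HGA16 CHO cells with stable hTAAR1 and Gα16; Dosing: single nominal final test compound concentration of 3 µM; Schedule: seeding 17-24 h prior, 75-min 37 °C, 30-min RT dye loading; Detection: kinetic Fluo-8 calcium fluorescence measurement; Measure: % inhibition from peak post-agonist over basal fluorescence ratio; Benchmarks: vehicle and agonist controls.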
TMEM16A act = TMEM16A chloride channel activators or potentiators, primary screen, cell-based, HTS. Anoctamin-1 (Mus musculus), Q8BHY3. HEK293 TMEM16A/YFP-H148Q/I152L, iodide quench fluorescence; hits give low values. B-score at 10 µM. actives 0.3% (n = 340,000);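 active = fluorescence-ratio B-score plate-corrected deviation score at least 3 library SD below zero, with starting fluorescence score within 5 deviations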;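 also: channel opened by trigger with iodide after compound preincubation; score built on the fluorescence ratio of max minus min over baseline; more negative score means more quench and so TMEM16A activation or potentiation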
TAAR1 nonsel count = nonselective antagonists in TAAR1 counter-screen cells, counter-screen for hTAAR1 antagonist project, cell-based, fluorescence, calcium | AID 651780, 2012 | shares compounds with TAAR1 antag | counterscreen cell line, antagonist mode | actives 77% (n = 2,400) | inhibition, % at 3 µM; in the data active = inhibition above about 22%;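 also: CHO-Ga16 host cells stimulated with ATP at an EC80 level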
TAAR1 antag conf = human TAAR1 antagonists, retest of hits, confirmation, cell-based, fluorescence | shares compounds with TAAR1 antag | AID 651785, 2012 | TAAR1-expressing cells, fluorescence antagonist read-out | inhibition, % at 3 µM | actives 40% (n = 2,400); in the data active = inhibition above about 49%;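 also: CHO-Ga16 host cells challenged with agonist PEA near its EC80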
Ga16 ag counter = calcium activation in Ga16-expressing cells, counter-screen for TAAR1 antagonist project, cell-based, fluorescence | shares compounds with TAAR1 antag | agonist counterscreen | activation, % at 3 µM | actives 18% (n = 2,400) | AID 651953, 2012; in the data active = activation above about 12%
TAAR1 ag counter = TAAR1 activation by candidate antagonists – cell-based, fluorescence, counter-screen for TAAR1 antagonist project; shares compounds with TAAR1 antag; hTAAR1 cell line, agonist mode; activation, % at 3 µM; actives 2% (n = 2,400); AID 651955, 2012; in the data active = activation above about 37%;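 also: CHO cells stably expressing TAAR1 with calcium dye readout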
Hits are given with their value; n = inactive; x = no result shown. Shown are actives, neighbours in structure and some others; about 3.9% of the full set was active somewhere.

SMILES	TMEM16A inh	CRFBP-R2 block	CRFBP-R2 agonist	TAAR1 ag	TAAR1 antag	TMEM16A act	TAAR1 nonsel count	TAAR1 antag conf	Ga16 ag counter	TAAR1 ag counter
Cc1ccc(C(=O)Cn2c(C(=O)OCCO)cc3ccccc32)cc1	n	n	n	n	n	n	x	x	x	x
O=C1C2C3CCC(C3NCc3ccccc3)C2C(=O)N1Cc1ccccc1 (stereo unspecified)	n	n	n	n	55	n	n	n	n	n
Cc1cc(CN2CCN(CC(=O)Nc3cc(C(F)(F)F)ccc3-n3cncn3)CC2)no1	x	n	n	n	n	n	x	x	x	x
CC(=O)Nc1cccc(-c2ccnc3c2CC(C(=O)Nc2cccc(N(C)C)c2)O3)c1 (stereo unspecified)	x	x	x	n	n	x	x	x	x	x
OC(c1ccc(F)c(F)c1)c1nc(-c2ccccc2)cs1 (stereo unspecified)	x	x	x	n	n	x	x	x	x	x
COc1ccc2cc(-c3[nH]ncc3CN3CCCN(c4ccccc4)CC3)ccc2c1	n	n	n	n	106	n	n	n	22	56
CN(C(=O)c1sc2nc(N3CCOCC3)c3c(c2c1N)CCCC3)c1ccccc1	n	n	n	n	58.8	n	n	n	n	n
COc1ccc(/C=N/NC(=O)c2ccc(COc3cccc4cccnc34)cc2)cc1O	n	n	n	n	63	n	26	n	n	n
CC1CCCN(C(=S)NC2CCCC2)C1 (stereo unspecified)	n	n	n	n	n	n	x	x	x	x
COc1cc(/C=N/NC(=O)c2cccnc2)ccc1OC(=O)c1ccc2c(c1)OCO2	n	n	n	n	54	n	26	n	n	n
COc1ccc(NC(=O)C2CC(=O)N(CCc3ccc(F)cc3)C2)c(OC)c1 (stereo unspecified)	n	n	n	n	n	n	x	x	x	x
O=C(O)c1cc(Cl)n[nH]c1=O	x	x	x	n	n	x	x	x	x	x
CC(C)Oc1ccccc1/C=N/NC(=O)C1CC1	n	n	n	n	104	n	n	n	n	n
Cc1ccc(Cn2ncc3c(N4CCN(C)CC4)ncnc32)cc1	n	n	n	n	n	n	x	x	x	x
COc1ccc(OC)c(NC(=O)C2(C)CCN2Cc2cccc(OC)c2F)c1 (stereo unspecified)	x	x	x	n	51.4	x	n	n	n	n
Nc1nonc1-n1nnc(C(=O)N/N=C/c2ccccc2Cl)c1-c1ccccc1	n	n	n	n	n	n	x	x	x	x
CCN(CC(=O)Nc1c(F)cccc1F)C(=O)c1cc(-c2cccs2)nn1-c1ccccc1	n	n	n	n	72.2	n	26.7	n	n	n
CCC(=O)c1ccc(OCC(=O)Nc2nc(-c3cccnc3)cs2)cc1	n	n	n	n	74	n	37	55	n	n
COc1cc(C)cc(OC)c1OCC(=O)Nc1cc(C)on1	x	n	n	n	88	n	n	n	n	n
COc1ccc2cc(C(=O)Nc3ccccc3)sc(=O)c2c1OC	n	n	n	n	n	n	x	x	x	x
Cc1cn([C@H](C(=O)NCCCCCCCCCCC(=O)N2CCN(C(=O)OC(C)(C)C)CC2)[C@@H](C)O)nn1	n	n	n	n	63	n	24	n	n	n
COC(=O)c1ccc(C2/C(=C(/O)c3ccc4c(c3)CC(C)O4)C(=O)C(=O)N2Cc2ccncc2)cc1 (stereo unspecified)	n	n	n	n	n	n	x	x	x	x
COc1ccc(CNC(=O)Cc2csc(NC(=O)Nc3ccccc3OC)n2)cc1	n	n	n	n	56	n	n	n	n	n
CCOC(=O)c1sc2ncc([N+](=O)[O-])cc2c1N	n	n	n	n	n	n	x	x	x	x
CCOc1cc(C(=O)NCCC(=O)N2CCC3(CC2)NCCc2[nH]cnc23)cc(OCC)c1OCC	n	n	n	n	n	n	x	x	x	x
SMILES	TMEM16A inh	CRFBP-R2 block	CRFBP-R2 agonist	TAAR1 ag	TAAR1 antag	TMEM16A act	TAAR1 nonsel count	TAAR1 antag conf	Ga16 ag counter	TAAR1 ag counter
CSCCC(NC(N)=O)C(=O)Nc1cccc(C#N)c1 (stereo unspecified)	n	n	n	n	n	n	x	x	x	x
O=C(CCC(=O)N1CCSc2ccccc21)Nc1cccc(F)c1	n	n	n	n	n	n	x	x	x	x
COc1ccc(-c2ccc(C(=O)Nc3cc(OC)c(OC)c(OC)c3)c3occc23)c(C)c1	x	x	x	n	61	x	30	49	n	n
Cc1ccc(C2=NS(=O)(=O)N(C)C(C(=O)N3CCOCC3)=C2)cc1	n	n	n	n	n	n	x	x	x	x
O=c1cc(-c2ccccc2Cl)oc2c(NS(=O)(=O)c3ccccc3C(F)(F)F)ccc(O)c12	n	n	n	n	n	n	x	x	x	x
CCc1c(C#N)c(SCCC(=O)Nc2ccc(F)cc2)nc2c1C(=O)CC(C)(C)C2	n	n	n	n	74	n	33	72	n	n
O=C(C[C@H]1C/C=C\CC[C@H](Cc2ccc(F)cc2)C(=O)OC[C@@H](Cc2c[nH]c3ccccc23)NC1=O)NCCO	x	n	n	n	n	n	x	x	x	x
Cc1nn2c(C)c(C(=O)Nc3ccccc3)cnc2c1-c1ccccc1	n	n	n	n	58.2	n	24.8	n	n	n
CN(Cc1ccc2c(c1)OCCO2)C(=O)CSc1ncnc2sccc12	x	n	n	n	n	n	x	x	x	x
COc1ccc(S(=O)(=O)N(CC(=O)Nc2ccc3c(c2)OCO3)c2ccccc2OC)cc1	n	n	n	n	69	n	27	56	n	n
COc1cc(-c2nc3ccccn3c2NCc2ccccc2)ccc1SC1CCCCC1	n	n	n	x	x	n	x	x	x	x
COc1cc2[nH]c(=O)n(CCC(=O)NC3CCCC3)c(=O)c2cc1OC	n	n	n	n	n	n	x	x	x	x
COc1cc(C(=O)N/N=C/c2ccc(OC(=O)c3cccc(C)c3)cc2)ccc1O	n	n	n	n	79.5	n	39.5	62.5	12.6	n
Cc1cc([N+](=O)[O-])ccc1NC(=O)CN1CCN(Cc2ccccc2)CC1	n	n	n	n	n	n	x	x	x	x
COC(=O)[C@]1(Cc2ccccc2)N[C@H](CN(C)C(=O)Nc2ccc(Cl)cc2)[C@@H]2C(=O)N(C)C(=O)[C@@H]21	x	n	n	n	n	x	x	x	x	x

From PubChem BioAssay
